Test results reported in ChEMBL document CHEMBL1154243, “Chemical Constituents of the Roots of Euphorbia micractina” (J Nat Prod, 2009).
Active and inactive are the calls of the source. The calls are words filed in the database; no cut-off is given here.

These molecules were tested against T1, Tyrosine-protein phosphatase non-receptor type 1 (Homo sapiens) (UniProt P18031) (assay: Inhibition of GST-tagged human PTP1B). Conditions: not given.
T1 sequence (whole entry): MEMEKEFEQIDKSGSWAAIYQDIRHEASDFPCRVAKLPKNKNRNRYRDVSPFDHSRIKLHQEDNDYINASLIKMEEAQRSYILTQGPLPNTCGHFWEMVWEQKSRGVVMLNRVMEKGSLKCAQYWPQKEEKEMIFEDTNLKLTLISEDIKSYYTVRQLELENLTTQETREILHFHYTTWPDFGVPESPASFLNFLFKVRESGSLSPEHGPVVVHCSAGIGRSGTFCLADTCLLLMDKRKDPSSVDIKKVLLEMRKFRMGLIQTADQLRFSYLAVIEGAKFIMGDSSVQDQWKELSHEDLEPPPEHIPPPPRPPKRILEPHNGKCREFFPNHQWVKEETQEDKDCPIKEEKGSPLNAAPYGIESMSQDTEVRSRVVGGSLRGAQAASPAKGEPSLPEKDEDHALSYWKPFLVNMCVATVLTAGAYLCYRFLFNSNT
With CC(=O)O[C@]12C[C@H](C)[C@H](O)[C@@H]1/C=C(\C)CC[C@H]1[C@@H](/C=C(\C)C2=O)C1(C)C the inhibition was “inactive”. CCCCCCCCCCCCCCCC(=O)OCC(O)CO (centres undefined) was tested, and the inhibition was “inactive”. In the case of CCCCCCCCCC/C=C\CCCCCC(=O)OC(CO)CO, the inhibition is reported as “inactive”. In the case of C/C1=C\[C@@H]2[C@H](CC[C@@]3(C)O[C@@H]3[C@H]3[C@@H](O)[C@@H](C)C[C@]3(OC(=O)c3ccccc3)C1=O)C2(C)C, the inhibition is reported as “inactive”. For C[C@H]1[C@H](C)CC[C@]2(CO)CC[C@]3(C)C(=CC[C@@H]4[C@@]5(C)CC[C@H](O)C(C)(C)[C@@H]5CC[C@]43C)[C@H]12, the inhibition was “inactive”. With C/C1=C\[C@@H]2[C@H](CC[C@@]3(C)O[C@@H]3[C@H]3[C@@H](O)[C@@H](C)C[C@]3(OC(=O)/C=C/c3ccccc3)C1=O)C2(C)C [JOLKINOL B] the inhibition was “inactive”. CC(=O)O[C@H]1CC[C@@]2(C)[C@@H]3C[C@@H]4OC(=O)C(C)=C4C=C3CC[C@@H]2C1(C)C was tested, and the inhibition was “inactive”. With C=C(C)[C@H](O)CC[C@H](C)[C@@H]1CC[C@]2(C)C3=CC[C@H]4C(C)(C)[C@@H](O)CC[C@]4(C)C3=CC[C@@]12C the inhibition was “inactive”. COc1cc2ccc(=O)oc2cc1O was tested, and the inhibition was “inactive”. For C=C(C)[C@H](O)CC[C@H](C)[C@@H]1CC[C@]2(C)C3=C(CC[C@@]12C)[C@@]1(C)CC[C@H](O)C(C)(C)[C@@H]1CC3, the inhibition was “inactive”. CCCCC/C=C/C=C\C(=O)O[C@H]1C(C)=C[C@]23C(=O)[C@@H](C=C(COC(C)=O)[C@@H](O)[C@]12O)[C@H]1[C@@H](C[C@H]3C)C1(C)C was tested, and the inhibition was “inactive”. C[C@@H](C/C=C/C(C)(C)OO)[C@@H]1CC[C@]2(C)C3=C(CC[C@@]12C)[C@@]1(C)CC[C@H](O)C(C)(C)[C@@H]1CC3=O was tested, and the inhibition was “inactive”. For CCCCCCCCCCCCCCCCCCCCCCCCCCCCCCO, the inhibition was “inactive”.

These molecules were tested on A2780 (assay: Cytotoxicity against human A2780 cells after 4 days by MTT assay). Conditions: not given.
Format: functional, cell-based
With CC(=O)O[C@]12C[C@H](C)[C@H](O)[C@@H]1/C=C(\C)CC[C@H]1[C@@H](/C=C(\C)C2=O)C1(C)C the Activity was “inactive”. In the case of CCCCCCCCCCCCCCCC(=O)OCC(O)CO (centres undefined), the Activity is reported as “inactive”. With CCCCCCCCCC/C=C\CCCCCC(=O)OC(CO)CO the Activity was “inactive”. C/C1=C\[C@@H]2[C@H](CC[C@@]3(C)O[C@@H]3[C@H]3[C@@H](O)[C@@H](C)C[C@]3(OC(=O)c3ccccc3)C1=O)C2(C)C was tested, and the Activity was “inactive”. In the case of C[C@H]1[C@H](C)CC[C@]2(CO)CC[C@]3(C)C(=CC[C@@H]4[C@@]5(C)CC[C@H](O)C(C)(C)[C@@H]5CC[C@]43C)[C@H]12, the Activity is reported as “inactive”. In the case of C/C1=C\[C@@H]2[C@H](CC[C@@]3(C)O[C@@H]3[C@H]3[C@@H](O)[C@@H](C)C[C@]3(OC(=O)/C=C/c3ccccc3)C1=O)C2(C)C [JOLKINOL B], the Activity is reported as “inactive”. With CC(=O)O[C@H]1CC[C@@]2(C)[C@@H]3C[C@@H]4OC(=O)C(C)=C4C=C3CC[C@@H]2C1(C)C the Activity was “inactive”. With C=C(C)[C@H](O)CC[C@H](C)[C@@H]1CC[C@]2(C)C3=CC[C@H]4C(C)(C)[C@@H](O)CC[C@]4(C)C3=CC[C@@]12C the Activity was “inactive”. With COc1cc2ccc(=O)oc2cc1O the Activity was “inactive”. C=C(C)[C@H](O)CC[C@H](C)[C@@H]1CC[C@]2(C)C3=C(CC[C@@]12C)[C@@]1(C)CC[C@H](O)C(C)(C)[C@@H]1CC3 was tested, and the Activity was “inactive”. In the case of CCCCC/C=C/C=C\C(=O)O[C@H]1C(C)=C[C@]23C(=O)[C@@H](C=C(COC(C)=O)[C@@H](O)[C@]12O)[C@H]1[C@@H](C[C@H]3C)C1(C)C, the Activity is reported as “inactive”. With C[C@@H](C/C=C/C(C)(C)OO)[C@@H]1CC[C@]2(C)C3=C(CC[C@@]12C)[C@@]1(C)CC[C@H](O)C(C)(C)[C@@H]1CC3=O the Activity was “inactive”. In the case of CCCCCCCCCCCCCCCCCCCCCCCCCCCCCCO, the Activity is reported as “inactive”.

The molecules below were run on Human immunodeficiency virus 1 (assay: Antiviral activity against HIV-1 NL4-3 expressing VSV-G envelope infected in human 293T cells assessed as inhibition of viral replication after 48 hrs by Luciferase reporter gene assay). Conditions: not given.
Format: functional, organism-based
How it was run: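 VSV-G-pseudotyped, env-deficient pNL4-3.luc.R-E- virions made by calcium phosphate cotransfection of 293 cells, then filtered. Virions quantified by p24 ELISA and diluted to 0.2 ng p24/mL. Compounds added 15 min before virus, with solvent-only blank. Luciferase in lysates read 48 h post-infection. Zidovudine served as positive control.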
In the case of CC(=O)O[C@]12C[C@H](C)[C@H](O)[C@@H]1/C=C(\C)CC[C@H]1[C@@H](/C=C(\C)C2=O)C1(C)C, the Activity is reported as “inactive”. With CCCCCCCCCCCCCCCC(=O)OCC(O)CO (centres undefined) the Activity was “inactive”. CCCCCCCCCC/C=C\CCCCCC(=O)OC(CO)CO was tested, and the Activity was “inactive”. In the case of C/C1=C\[C@@H]2[C@H](CC[C@@]3(C)O[C@@H]3[C@H]3[C@@H](O)[C@@H](C)C[C@]3(OC(=O)c3ccccc3)C1=O)C2(C)C, the Activity is reported as “inactive”. C[C@H]1[C@H](C)CC[C@]2(CO)CC[C@]3(C)C(=CC[C@@H]4[C@@]5(C)CC[C@H](O)C(C)(C)[C@@H]5CC[C@]43C)[C@H]12 was tested, and the Activity was “inactive”. With CC(=O)O[C@H]1CC[C@@]2(C)[C@@H]3C[C@@H]4OC(=O)C(C)=C4C=C3CC[C@@H]2C1(C)C the Activity was “inactive”. With C=C(C)[C@H](O)CC[C@H](C)[C@@H]1CC[C@]2(C)C3=CC[C@H]4C(C)(C)[C@@H](O)CC[C@]4(C)C3=CC[C@@]12C the inhibition was “inactive”. For COc1cc2ccc(=O)oc2cc1O, the Activity was “inactive”. C=C(C)[C@H](O)CC[C@H](C)[C@@H]1CC[C@]2(C)C3=C(CC[C@@]12C)[C@@]1(C)CC[C@H](O)C(C)(C)[C@@H]1CC3 was tested, and the inhibition was “inactive”. With CCCCC/C=C/C=C\C(=O)O[C@H]1C(C)=C[C@]23C(=O)[C@@H](C=C(COC(C)=O)[C@@H](O)[C@]12O)[C@H]1[C@@H](C[C@H]3C)C1(C)C the Activity was “inactive”. C[C@@H](C/C=C/C(C)(C)OO)[C@@H]1CC[C@]2(C)C3=C(CC[C@@]12C)[C@@]1(C)CC[C@H](O)C(C)(C)[C@@H]1CC3=O was tested, and the inhibition was “inactive”. CCCCCCCCCCCCCCCCCCCCCCCCCCCCCCO was tested, and the Activity was “inactive”.

Same assay, conditions: Human immunodeficiency virus 1, NL4-3, HEK-293T
C/C1=C\[C@@H]2[C@H](CC[C@@]3(C)O[C@@H]3[C@H]3[C@@H](O)[C@@H](C)C[C@]3(OC(=O)/C=C/c3ccccc3)C1=O)C2(C)C [JOLKINOL B] showed an IC50 of 12.6 µM.
